According to ChEMBL document CHEMBL4673212, “Investigation of synergistic antimicrobial effects of the drug combinations of meropenem and 1,2-benzisoselenazol-3(2H)-one derivatives on carbapenem-resistant Enterobacteriaceae producing NDM-1” (Eur J Med Chem, 2018):
Values after ≈ are worked out from the molar mass of the structure shown.

Columns and labels:
[1] = tested on: Enterobacter cloacae; assay: Potentiation of meropenem-induced antibacterial activity against carbapenem-resistant Enterobacter cloacae isolate 28 harboring TEM-1 and SHV-12 assessed as meropenem MIC by CLSI protocol based assay (reference value: 32 ug/ml); assay type: functional
[2] = tested on: Klebsiella pneumoniae; assay: Synergistic antibacterial activity against carbapenem-resistant Klebsiella pneumoniae isolate 04 harboring CTX-M-14, VIM-1, TEM-1 and SHV-12 assessed as fractional inhibitory concentration index in presence of meropenem by CLSI protocol based assay; assay type: functional
Summary of the method: (§1)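 FIC index from MICs of compound alone, meropenem alone, and the 1:1 (mass) compound–meropenem combination, read by eye after overnight incubation in a CLSI-based assay. FIC index = MICcombo/MICcpd + MICcombo/MICMem. FIC index ≤0.5 counted as synergy. At least triplicate assays. Clinical NDM-1 isolates for 17-39; E. coli TG1 carrying the IncX3 blaNDM-1 plasmid for 15.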

[3] = tested on: Enterobacter cloacae; assay: Growth inhibition of carbapenem-resistant Enterobacter cloacae isolate 10 harboring CTX-M-14, TEM-1 and SHV-12 by CLSI protocol based assay; assay type: functional
[4] = Growth inhibition of Escherichia coli TG1 transformed with IncX3 plasmid expressing blaNDM-1 incubated for overnight by CLSI protocol based assay; details: 12 h
[5] = tested on: Enterobacter cloacae; assay: Potentiation of meropenem-induced antibacterial activity against carbapenem-resistant Enterobacter cloacae isolate 19 harboring CTX-M-14 and KPC-2 assessed as meropenem MIC by CLSI protocol based assay (Rvb >= 128 ug/ml); assay type: functional
[6] = tested on: Enterobacter cloacae; assay: Synergistic antibacterial activity against carbapenem-resistant Enterobacter cloacae isolate 19 harboring CTX-M-14 and KPC-2 assessed as fractional inhibitory concentration index in presence of meropenem by CLSI protocol based assay; assay type: functional
[7] = tested on: Morganella morganii; assay: Synergistic antibacterial activity against carbapenem-resistant Morganella morganii isolate 23 assessed as fractional inhibitory concentration index in presence of meropenem by CLSI protocol based assay; assay type: functional; summary of the method: as §1
[8] = tested on: Escherichia coli; assay: Potentiation of meropenem-induced antibacterial activity against carbapenem-resistant Escherichia coli isolate 34 harboring CTX-M-15, TEM-1 and SHV-12 assessed as meropenem MIC by CLSI protocol based assay (reference value: 64 ug/ml); assay type: functional
[9] = tested on: Citrobacter freundii; assay: Synergistic antibacterial activity against carbapenem-resistant Citrobacter freundii isolate 43 assessed as fractional inhibitory concentration index in presence of meropenem by CLSI protocol based assay; assay type: functional; summary of the method: as §1
[10] = tested on: Escherichia coli; assay: Potentiation of meropenem-induced antibacterial activity against carbapenem-resistant Escherichia coli isolate 06 harboring CTX-M-14, CTX-M-3 and SHV-12 assessed as meropenem MIC by CLSI protocol based assay (Rvb >= 128 ug/ml); assay type: functional
[11] = tested on: Citrobacter freundii; assay: Growth inhibition of carbapenem-resistant Citrobacter freundii isolate 05 harboring SHV-12 by CLSI protocol based assay; assay type: functional
[12] = tested on: Citrobacter freundii; assay: Synergistic antibacterial activity against carbapenem-resistant Citrobacter freundii isolate 05 harboring SHV-12 assessed as fractional inhibitory concentration index in presence of meropenem by CLSI protocol based assay; assay type: functional; summary of the method: as §1
[13] = tested on: Klebsiella oxytoca; assay: Synergistic antibacterial activity against carbapenem-resistant Klebsiella oxytoca isolate 16 harboring SHV-12 assessed as fractional inhibitory concentration index in presence of meropenem by CLSI protocol based assay; assay type: functional; summary of the method: as §1
[14] = tested on: Enterobacter cloacae; assay: Potentiation of meropenem-induced antibacterial activity against carbapenem-resistant Enterobacter cloacae isolate 07 harboring CTX-M-14, TEM-1 and SHV-12 assessed as meropenem MIC by CLSI protocol based assay (reference value: 64 ug/ml); assay type: functional
[15] = tested on: Klebsiella oxytoca; assay: Potentiation of meropenem-induced antibacterial activity against carbapenem-resistant Klebsiella oxytoca isolate 16 harboring SHV-12 assessed as meropenem MIC by CLSI protocol based assay (Rvb >= 128 ug/ml); assay type: functional
[16] = tested on: Citrobacter freundii; assay: Growth inhibition of carbapenem-resistant Citrobacter freundii isolate 35 harboring CTX-M-3, KPC-2 and SHV-12 by CLSI protocol based assay; assay type: functional
[17] = tested on: Klebsiella pneumoniae; assay: Potentiation of meropenem-induced antibacterial activity against carbapenem-resistant Klebsiella pneumoniae isolate 04 harboring CTX-M-14, VIM-1, TEM-1 and SHV-12 assessed as meropenem MIC by CLSI protocol based assay (Rvb >= 128 ug/ml); assay type: functional
[18] = tested on: Enterobacter cloacae; assay: Synergistic antibacterial activity against carbapenem-resistant Enterobacter cloacae isolate 08 harboring CTX-M-14, TEM-1 and SHV-12 assessed as fractional inhibitory concentration index in presence of meropenem by CLSI protocol based assay; assay type: functional; summary of the method: as §1
[19] = tested on: Enterobacter cloacae; assay: Potentiation of meropenem-induced antibacterial activity against carbapenem-resistant Enterobacter cloacae isolate 09 harboring CTX-M-3, CTX-M-14, TEM-1 and SHV-12 assessed as meropenem MIC by CLSI protocol based assay (Rvb >= 128 ug/ml); assay type: functional
[20] = tested on: Klebsiella pneumoniae; assay: Synergistic antibacterial activity against carbapenem-resistant Klebsiella pneumoniae isolate 14 harboring CTX-M-14, KPC-2 and SHV-12 assessed as fractional inhibitory concentration index in presence of meropenem by CLSI protocol based assay; assay type: functional; summary of the method: as §1
[21] = tested on: Escherichia coli; assay: Growth inhibition of carbapenem-resistant Escherichia coli isolate 34 harboring CTX-M-15, TEM-1 and SHV-12 by CLSI protocol based assay; assay type: functional
[22] = tested on: Citrobacter freundii; assay: Growth inhibition of carbapenem-resistant Citrobacter freundii isolate 17 harboring SHV-12 by CLSI protocol based assay; assay type: functional
[23] = tested on: Escherichia coli; assay: Potentiation of meropenem-induced antibacterial activity against carbapenem-resistant Escherichia coli isolate 45 assessed as meropenem MIC by CLSI protocol based assay (Rvb >= 128 ug/ml); assay type: functional
[24] = tested on: Enterobacter cloacae; assay: Growth inhibition of carbapenem-resistant Enterobacter cloacae isolate 28 harboring TEM-1 and SHV-12 by CLSI protocol based assay; assay type: functional
[25] = tested on: Escherichia coli; assay: Synergistic antibacterial activity against Escherichia coli TG1 transformed with IncX3 plasmid expressing blaNDM-1 assessed as fractional inhibitory concentration index in presence of meropenem incubated for overnight by CLSI protocol based assay; assay type: functional; details: time 12 hrs; summary of the method: as §1
[26] = tested on: Enterobacter cloacae; assay: Synergistic antibacterial activity against carbapenem-resistant Enterobacter cloacae isolate 28 harboring TEM-1 and SHV-12 assessed as fractional inhibitory concentration index in presence of meropenem by CLSI protocol based assay; assay type: functional; summary of the method: as §1
[27] = tested on: Enterobacter cloacae; assay: Synergistic antibacterial activity against carbapenem-resistant Enterobacter cloacae isolate 09 harboring CTX-M-3, CTX-M-14, TEM-1 and SHV-12 assessed as fractional inhibitory concentration index in presence of meropenem by CLSI protocol based assay; assay type: functional; summary of the method: as §1
[28] = tested on: Enterobacter cloacae; assay: Growth inhibition of carbapenem-resistant Enterobacter cloacae isolate 27 harboring CTX-M-3, CTX-M-14, TEM-1 and SHV-12 by CLSI protocol based assay; assay type: functional
[29] = tested on: Enterobacter cloacae; assay: Growth inhibition of carbapenem-resistant Enterobacter cloacae isolate 08 harboring CTX-M-14, TEM-1 and SHV-12 by CLSI protocol based assay; assay type: functional
[30] = tested on: Escherichia coli; assay: Synergistic antibacterial activity against carbapenem-resistant Escherichia coli isolate 34 harboring CTX-M-15, TEM-1 and SHV-12 assessed as fractional inhibitory concentration index in presence of meropenem by CLSI protocol based assay; assay type: functional; summary of the method: as §1
[31] = tested on: Klebsiella pneumoniae; assay: Potentiation of meropenem-induced antibacterial activity against carbapenem-resistant Klebsiella pneumoniae isolate 14 harboring CTX-M-14, KPC-2 and SHV-12 assessed as meropenem MIC by CLSI protocol based assay (Rvb >= 128 ug/ml); assay type: functional
[32] = tested on: Enterobacter cloacae; assay: Growth inhibition of carbapenem-resistant Enterobacter cloacae isolate 18 harboring IMP-4 and TEM-1 by CLSI protocol based assay; assay type: functional

SMILES	MIC [1] [µg/mL]	fractional inhibitory concentration index (FICI) [2]	MIC [3] [µg/mL]	MIC [4]	MIC [5] [µg/mL]	fractional inhibitory concentration index (FICI) [6]	fractional inhibitory concentration index (FICI) [7]	MIC [8] [µg/mL]	fractional inhibitory concentration index (FICI) [9]	MIC [10] [µg/mL]	MIC [11] [µg/mL]	fractional inhibitory concentration index (FICI) [12]	fractional inhibitory concentration index (FICI) [13]	MIC [14] [µg/mL]	MIC [15] [µg/mL]	MIC [16] [µg/mL]	MIC [17] [µg/mL]	fractional inhibitory concentration index (FICI) [18]	MIC [19] [µg/mL]	fractional inhibitory concentration index (FICI) [20]	other results
CC(C)(C)OC(=O)NCCn1[se]c2ccccc2c1=O	4	0.5	≥ 128	>= 128 ug ml-1	16	0.25	0.19	4	0.25	8	≥ 128	0.13	0.13	8	8	≥ 128	32	0.16	8	0.13	MIC [21]: ≥ 128 µg/mL; MIC [22]: ≥ 128 µg/mL; MIC [23]: 4 µg/mL; MIC [24]: ≥ 128 µg/mL; fractional inhibitory concentration index (FICI) [25]: 0.047; fractional inhibitory concentration index (FICI) [26]: 0.16; fractional inhibitory concentration index (FICI) [27]: 0.13; MIC [28]: ≥ 128 µg/mL; MIC [29]: ≥ 128 µg/mL; fractional inhibitory concentration index (FICI) [30]: 0.09; MIC [31]: 8 µg/mL; MIC [32]: ≥ 128 µg/mL
O=c1c2ccccc2[se]n1-c1ccccc1 [EBSELEN]	64	1	≥ 128	64 µg/mL (≈ 233 µM)	≥ 128	2	1.5	16	0.5	64	≥ 128	0.25	0.5	16	32	≥ 128	64	1.25	≥ 128	2	MIC [21]: ≥ 128 µg/mL; MIC [22]: ≥ 128 µg/mL; MIC [23]: 16 µg/mL; MIC [24]: ≥ 128 µg/mL; fractional inhibitory concentration index (FICI) [25]: 0.5; fractional inhibitory concentration index (FICI) [26]: 2.5; fractional inhibitory concentration index (FICI) [27]: 2; MIC [28]: ≥ 128 µg/mL; MIC [29]: ≥ 128 µg/mL; fractional inhibitory concentration index (FICI) [30]: 0.38; MIC [31]: ≥ 128 µg/mL; MIC [32]: ≥ 128 µg/mL
